Laboratory results as given in ChEMBL document CHEMBL1138216, “Design and synthesis of novel derivatives of the muscarinic agonist tetra(ethylene glycol)(3-methoxy-1,2,5-thiadiazol-4-yl) [3-(1-methyl-1,2,5,6-tetrahydropyrid-3-yl)-1,2,5-thiadiazol-4-yl] ether (CDD-0304): effects of structural modifications on the binding and activity at muscarinic receptor …” (J Med Chem, 2006).
pEC50, pIC50, pKi: −log10 of the molar value. Active and inactive are the calls of the source. The rule behind the calls is not given here.

Key:
[1] = biological target: T1, Muscarinic acetylcholine receptor M1 (Homo sapiens, UniProt P11229); assay: Inhibition of [3H](R)-QNB binding to human M1 receptor expressed in A9 L cells; format: cell-based, A9L
T1 sequence (P11229 whole entry): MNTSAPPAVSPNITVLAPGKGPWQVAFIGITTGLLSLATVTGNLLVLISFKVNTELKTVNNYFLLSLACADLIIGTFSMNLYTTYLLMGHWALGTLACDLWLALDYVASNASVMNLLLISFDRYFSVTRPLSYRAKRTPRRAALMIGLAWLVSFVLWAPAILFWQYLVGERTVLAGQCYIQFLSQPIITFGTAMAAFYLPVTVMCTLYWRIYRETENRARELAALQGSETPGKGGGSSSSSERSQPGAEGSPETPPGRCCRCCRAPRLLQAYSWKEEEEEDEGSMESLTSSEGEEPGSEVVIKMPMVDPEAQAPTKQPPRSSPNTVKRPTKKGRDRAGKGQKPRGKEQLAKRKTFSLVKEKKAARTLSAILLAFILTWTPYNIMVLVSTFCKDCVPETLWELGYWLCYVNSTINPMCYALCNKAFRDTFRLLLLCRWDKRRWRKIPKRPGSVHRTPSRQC

[2] = biological target: T2, Muscarinic acetylcholine receptor M2 (Homo sapiens, UniProt P08172); assay: Inhibition of [3H](R)-QNB binding to human M2 receptor expressed in A9 L cells; format: cell-based, A9L
T2 sequence (P08172 whole entry): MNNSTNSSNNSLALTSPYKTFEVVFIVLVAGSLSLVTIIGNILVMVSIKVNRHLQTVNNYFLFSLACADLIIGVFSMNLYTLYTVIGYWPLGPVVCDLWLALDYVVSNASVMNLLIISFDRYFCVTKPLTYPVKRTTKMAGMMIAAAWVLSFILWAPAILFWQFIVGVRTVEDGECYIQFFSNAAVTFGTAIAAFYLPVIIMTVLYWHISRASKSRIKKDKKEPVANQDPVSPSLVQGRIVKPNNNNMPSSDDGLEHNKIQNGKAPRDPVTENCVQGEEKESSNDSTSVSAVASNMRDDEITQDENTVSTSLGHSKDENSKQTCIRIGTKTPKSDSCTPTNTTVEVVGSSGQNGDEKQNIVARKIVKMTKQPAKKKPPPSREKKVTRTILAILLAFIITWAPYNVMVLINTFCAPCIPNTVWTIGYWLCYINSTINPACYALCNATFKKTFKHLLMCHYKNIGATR
Outline: (§1)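 Membranes from A9 L cells expressing the receptor; 0.1 nM [3H]-(R)-QNB with 14 concentrations of test ligand (0.01 nM to 3 mM) in 25 mM sodium phosphate pH 7.4, 5 mM MgCl2, 2 h room temperature; nonspecific binding with 1000-fold excess unlabeled (R)-QNB.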

[3] = biological target: T3, Muscarinic acetylcholine receptor M3 (Homo sapiens, UniProt P20309); assay: Inhibition of [3H](R)-QNB binding to human M3 receptor expressed in A9 L cells; format: cell-based, A9L
Target sequence in this assay (P20309 whole entry): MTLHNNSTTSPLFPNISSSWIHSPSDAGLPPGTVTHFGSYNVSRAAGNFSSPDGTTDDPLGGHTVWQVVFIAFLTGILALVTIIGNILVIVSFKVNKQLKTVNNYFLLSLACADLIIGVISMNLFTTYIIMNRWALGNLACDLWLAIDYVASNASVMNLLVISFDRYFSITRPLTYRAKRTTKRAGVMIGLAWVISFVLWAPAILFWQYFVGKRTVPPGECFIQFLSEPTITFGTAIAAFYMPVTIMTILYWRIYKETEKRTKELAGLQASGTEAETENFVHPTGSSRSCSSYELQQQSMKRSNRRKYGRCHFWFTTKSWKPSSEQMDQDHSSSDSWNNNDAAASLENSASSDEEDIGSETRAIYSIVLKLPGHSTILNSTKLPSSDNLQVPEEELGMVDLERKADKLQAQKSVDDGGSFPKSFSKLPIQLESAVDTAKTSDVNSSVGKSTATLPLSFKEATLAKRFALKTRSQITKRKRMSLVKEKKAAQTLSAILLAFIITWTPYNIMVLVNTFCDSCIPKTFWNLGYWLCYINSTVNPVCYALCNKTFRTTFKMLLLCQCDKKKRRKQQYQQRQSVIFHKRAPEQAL

[4] = biological target: T4, Muscarinic acetylcholine receptor M4 (Homo sapiens, UniProt P08173); assay: Inhibition of [3H](R)-QNB binding to human M4 receptor expressed in A9 L cells; format: cell-based, A9L; outline: as §1
T4 sequence (P08173 whole entry): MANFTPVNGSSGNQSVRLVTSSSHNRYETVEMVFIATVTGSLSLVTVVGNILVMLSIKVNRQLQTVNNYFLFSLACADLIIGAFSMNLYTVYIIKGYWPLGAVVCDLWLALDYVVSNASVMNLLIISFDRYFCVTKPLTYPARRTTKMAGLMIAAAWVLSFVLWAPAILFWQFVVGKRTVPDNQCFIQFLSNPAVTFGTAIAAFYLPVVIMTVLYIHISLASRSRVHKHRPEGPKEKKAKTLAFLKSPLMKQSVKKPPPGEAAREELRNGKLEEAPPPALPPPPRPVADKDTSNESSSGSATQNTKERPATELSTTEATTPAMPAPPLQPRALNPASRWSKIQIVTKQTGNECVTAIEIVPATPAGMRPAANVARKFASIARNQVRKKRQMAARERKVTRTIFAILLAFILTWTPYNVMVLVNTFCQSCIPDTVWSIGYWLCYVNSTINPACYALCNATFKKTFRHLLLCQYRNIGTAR

[5] = biological target: T5, Muscarinic acetylcholine receptor M5 (Homo sapiens, UniProt P08912); assay: Inhibition of [3H](R)-QNB binding to human M5 receptor expressed in A9 L cells; format: cell-based, A9L; outline: as §1
T5 sequence (P08912 whole entry): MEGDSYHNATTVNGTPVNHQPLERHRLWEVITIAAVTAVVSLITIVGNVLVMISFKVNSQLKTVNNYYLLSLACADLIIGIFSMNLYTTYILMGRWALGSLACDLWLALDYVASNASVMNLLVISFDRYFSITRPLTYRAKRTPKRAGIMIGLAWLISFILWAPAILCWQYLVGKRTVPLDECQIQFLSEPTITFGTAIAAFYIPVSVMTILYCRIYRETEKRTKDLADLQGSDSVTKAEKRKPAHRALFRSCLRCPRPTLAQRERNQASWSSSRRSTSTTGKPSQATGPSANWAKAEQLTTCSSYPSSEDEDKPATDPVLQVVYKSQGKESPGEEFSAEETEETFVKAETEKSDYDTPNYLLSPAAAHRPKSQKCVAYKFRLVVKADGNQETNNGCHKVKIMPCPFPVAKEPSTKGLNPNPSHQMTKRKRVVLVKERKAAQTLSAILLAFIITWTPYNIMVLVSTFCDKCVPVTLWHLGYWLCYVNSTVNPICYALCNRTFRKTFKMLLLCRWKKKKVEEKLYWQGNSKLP

[6] = biological target: T1, Muscarinic acetylcholine receptor M1; assay: Agonist activity at human M1 receptor expressed in A9 L cells assessed as stimulation of phosphoinositide hydrolysis; format: functional, cell-based, L929
[7] = biological target: T6, Muscarinic acetylcholine receptor M1 (Homo sapiens) (UniProt P11229); assay: Agonist activity at human M1 receptor expressed in A9 L cells assessed as stimulation of phosphoinositide hydrolysis relative to carbachol; format: functional, cell-based; conditions: L929
T6 sequence (whole entry): T1 sequence (P11229 whole entry)
Outline: (§2)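 A9 L cells stably expressing the receptor, seeded 24 h, labelled overnight with 10 µCi/mL [3H]inositol in inositol-free DMEM; ligands in HBSS with 10 mM LiCl, 20 mM HEPES, 37 °C, 1 h; formic acid extraction, inositol phosphates counted by SPA beads.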

[8] = biological target: T3, Muscarinic acetylcholine receptor M3; assay: Agonist activity at human M3 receptor expressed in A9 L cells assessed as stimulation of phosphoinositide hydrolysis relative to carbachol; format: functional, cell-based; conditions: L929; outline: as §2
Target sequence in this assay (P20309 whole entry, looked up): as the sequence (P20309 whole entry) above

[9] = biological target: T7, Muscarinic acetylcholine receptor M5 (Homo sapiens) (UniProt P08912); assay: Agonist activity at human M5 receptor expressed in A9 L cells assessed as stimulation of phosphoinositide hydrolysis relative to carbachol; format: functional, cell-based; conditions: L929; outline: as §2
T7 sequence (whole entry): T5 sequence (P08912 whole entry)

[10] = biological target: T2, Muscarinic acetylcholine receptor M2; assay: Activity at human M2 receptor assessed as inhibition of forskolin-stimulated cAMP accumulation; format: functional
[11] = biological target: T8, Muscarinic acetylcholine receptor M2 (Homo sapiens) (UniProt P08172); assay: Activity at human M2 receptor assessed as inhibition of forskolin-stimulated cAMP accumulation relative to carbachol; format: functional
T8 sequence (whole entry): T2 sequence (P08172 whole entry)

[12] = biological target: T4, Muscarinic acetylcholine receptor M4; assay: Activity at human M4 receptor assessed as inhibition of forskolin-stimulated cAMP accumulation; format: functional
[13] = biological target: T9, Muscarinic acetylcholine receptor M4 (Homo sapiens) (UniProt P08173); assay: Activity at human M4 receptor assessed as inhibition of forskolin-stimulated cAMP accumulation relative to carbachol; format: functional
T9 sequence (whole entry): T4 sequence (P08173 whole entry)

Rattus norvegicus = assay: Antipsychotic activity in Sprague-Dawley rat assessed as ability to reverse apomorphine effect on prepulse inhibition of the startle response at 1 mg/kg, sc; format: functional, organism-based; set-up: dose 1 mg/kg
Outline: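 Male Sprague-Dawley rats, 250-300 g, habituated a day before. Drug in water or saline sc (1 mL/kg) 25 min, apomorphine 1.0 mg/kg 5 min pre-test; muscarinic agonists 0.1-3 mg/kg. Session of 15 each pulse-alone (120 dB, 100 ms) and pulse preceded 200 ms by 20 ms prepulse 12 dB above 70 dB background; 12 rats/group; %PPI calculated.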

[14] = biological target: T7, Muscarinic acetylcholine receptor M5 (Homo sapiens); assay: Agonist activity at human M5 receptor expressed in A9 L cells assessed as stimulation of phosphoinositide hydrolysis at 100 uM relative to carbachol; format: functional, cell-based; conditions: L929
[15] = biological target: T3, Muscarinic acetylcholine receptor M3; assay: Antagonist activity at human M3 receptor assessed as inhibition of carbachol […]; conditions: read-out: pA2 (converted)
Target sequence in this assay (P20309 whole entry): as the sequence (P20309 whole entry) above

[16] = biological target: T8, Muscarinic acetylcholine receptor M2 (Homo sapiens); assay: Activity at human M2 receptor assessed as inhibition of forskolin-stimulated cAMP accumulation at 1 mM relative to carbachol; format: functional
[17] = biological target: T9, Muscarinic acetylcholine receptor M4 (Homo sapiens); assay: Activity at human M4 receptor assessed as inhibition of forskolin-stimulated cAMP accumulation at 1 mM relative to carbachol; format: functional

CN1CCC=C(c2nsnc2OCCOCCOCCOCCO)C1
pKi [1]: 6.00
pKi [2]: 6.50
pKi [3]: 6.50
pKi [4]: 6.10
pKi [5]: 5.40
pEC50 [6]: 6.10
Smax [7]: 7.9%
Activity [8]: inactive
Smax [9]: 7.4%
pIC50 [10]: 8.10
Imax [11]: 86%
pIC50 [12]: 4.60
Imax [13]: 110%

Clc1ccc2c(c1)N=C(N1CCNCC1)c1ccccc1N2
Activity (Rattus norvegicus): inactive

COc1nsc(OCCCOCCCOCCCOc2nsnc2C2=CCCN(C)C2)n1
pKi [1]: 7.20
pKi [2]: 7.20
pKi [3]: 6.70
pKi [4]: 6.80
pKi [5]: 6.60
pEC50 [6]: 6.30
Smax [7]: 27%
Activity [8]: inactive
Activity [9]: inactive
Imax [11]: inactive
pIC50 [12]: 5.20
Imax [13]: 130%

COc1nsnc1OCCOCCOCCOCCOCCOc1nsnc1C1=CCCN(C)C1
pKi [1]: 6.40
pKi [2]: 8.60
pKi [3]: 5.80
pKi [4]: 7.90
pKi [5]: 7.00
pEC50 [6]: 6.60
Smax [7]: 28%
Activity [8]: inactive
Smax [14]: 0.95%
pIC50 [10]: 6.40
Imax [11]: 98%
pIC50 [12]: 6.40
Imax [13]: 37%
Kb [15]: 63.1 nM

CN1CCN(C2=Nc3cc(Cl)ccc3Nc3ccccc32)CC1
Activity (Rattus norvegicus): Active

COc1nsnc1OCCCOCCCOCCCOc1nsnc1C1=CCCN(C)C1
pKi [1]: 7.00
pKi [2]: 6.80
pKi [3]: 6.70
pKi [4]: 6.80
pKi [5]: 7.00
pEC50 [6]: 5.50
Smax [7]: 21%
Activity [8]: inactive
Smax [9]: 0.6%
Imax [16]: 130%
Imax [17]: 260%

COc1nsnc1OCCOCCOCCOc1nsnc1C1=CCCN(C)C1
pKi [1]: 6.50
pKi [2]: 7.40
pKi [3]: 6.60
pKi [4]: 7.10
pKi [5]: 6.20
pEC50 [6]: 6.10
Smax [7]: 13%
Activity [8]: inactive
Smax [14]: 1.3%
pIC50 [10]: 5.50
Imax [11]: 110%
pIC50 [12]: 5.10
Imax [13]: 100%

COc1nsnc1OCCOCCOc1nsnc1C1=CCCN(C)C1
pKi [1]: 6.10
pKi [2]: 7.40
pKi [3]: 7.30
pKi [4]: 7.20
pKi [5]: 6.60
pEC50 [6]: 6.00
Smax [7]: 11%
Activity [8]: inactive
Smax [14]: 0.83%
pIC50 [10]: 7.10
Imax [11]: 77%
pIC50 [12]: 5.10
Imax [13]: 47%

O=C(CCCN1CCC(O)(c2ccc(Cl)cc2)CC1)c1ccc(F)cc1
Activity (Rattus norvegicus): Active
